Results taken from ChEMBL document CHEMBL5055627 (J Med Chem, 2021).
In brackets after ≈: the same amount, converted by molar mass. Activity calls are given as the source filed them. No cut-off for these calls is given here.

Key:
[1] = molecular target: T1, 20S immunoproteasome beta-2i subunit (Homo sapiens, UniProt P40306); experiment: Inhibition of human 20S immunoproteasome beta-2i subunit at 100 uM using Z-VLR-AMC as substrate measured over 1.5 to 2 hrs by plate reader assay relative to control; settings: probe Z-VLR-AMC, time 1.5-2 hrs
T1 sequence (P40306 whole entry): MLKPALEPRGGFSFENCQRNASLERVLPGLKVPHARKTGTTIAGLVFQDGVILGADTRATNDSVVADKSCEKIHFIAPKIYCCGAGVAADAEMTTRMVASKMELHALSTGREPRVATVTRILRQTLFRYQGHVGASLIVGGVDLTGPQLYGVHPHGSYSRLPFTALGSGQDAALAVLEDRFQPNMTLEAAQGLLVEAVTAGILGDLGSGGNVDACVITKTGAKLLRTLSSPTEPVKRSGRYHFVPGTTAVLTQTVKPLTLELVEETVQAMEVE
Summary of the method: (§1)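 Human c-20S β2c or i-20S β2i, activated with 6 nM PA28α, with 50 μM Z-VLR-AMC in 20 mM HEPES, 0.5 mM EDTA, pH 7.5. Compounds in 3-fold series from 100 μM.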

[2] = test system: Mycobacterium tuberculosis; experiment: Inhibition of intracellular 20S proteasome activity in Mycobacterium tuberculosis MHD1441 expressing Pup-GFP assessed as Pup-GFP accumulation measured after 4 days by fluorescence assay; assay type: cell-based; settings: dose 0.1-33 µM, time 4.0 day
Summary of the method: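 Mtb H37Rv carrying pSCK1 (produces Pup-GFP), adjusted to OD 0.05 in 7H9. Compounds at 33, 11, 3.7, 1.2, 0.4 and 0.1 μM final, incubated 4 d at 37 °C. OD580 and fluorescence (ex 495/em 510 nm) read; RFU normalised to OD, then expressed as fold of DMSO control; ≥3 independent experiments.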

[3] = Permeability of compound by PAMPA; assay type: ADME
[4] = test system: HepG2; experiment: Cytotoxicity against human HepG2 cells assessed as cell viability at 30 uM incubated for 72 hrs relative to control; assay type: cell-based; settings: hepg2, 72 h
Summary of the method: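 HepG2 cells exposed to 30 μM compound for 72 h, then viability assessed.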

[5] = Stability of mouse liver microsomes assessed as intrinsic clearance at 1 uM measured upto 30 mins in presence of NADPH generating system by LC/MS-MS analysis; assay type: ADME, Microsome; settings: 0.5 h
Summary of the method: (§2)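 Compound at 1 μM with human or mouse liver microsomes (0.2 mg protein/mL) in phosphate buffer pH 7.4, started with NADPH-generating system; 1% organic solvent. Incubated at 37 °C for 0, 15 and 30 min in duplicate, quenched with acetonitrile plus internal standard, analysed by LC/MS-MS. CLint = first-order k divided by protein concentration.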

[6] = Stability in human plasma assessed as parent compound remaining incubated for 2 hrs by UPLC/MS analysis; assay type: ADME, cell-free; settings: read-out: Stability
[7] = molecular target: T2, Proteasome Macropain subunit MB1 (Homo sapiens, UniProt P28074); experiment: Inhibition of human 20S constitutive proteasome beta-5c subunit using Suc-LLVY-AMC as substrate measured over 1.5 to 2 hrs by plate reader assay
T2 sequence (P28074 whole entry): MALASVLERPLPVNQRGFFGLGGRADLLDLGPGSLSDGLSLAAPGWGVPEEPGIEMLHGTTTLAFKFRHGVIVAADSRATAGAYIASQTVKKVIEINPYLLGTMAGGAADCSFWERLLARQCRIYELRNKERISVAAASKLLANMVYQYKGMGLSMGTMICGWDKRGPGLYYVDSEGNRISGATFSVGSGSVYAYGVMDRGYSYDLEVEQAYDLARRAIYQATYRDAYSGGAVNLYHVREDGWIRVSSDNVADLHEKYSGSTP
Summary of the method: (§3)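 Human c-20S (from red blood cells; β5c 0.2 nM final) or i-20S (from PBMC; β5i 0.4 nM final), activated with 0.02% SDS. Buffer 20 mM HEPES, 0.5 mM EDTA, pH 7.5; 3-fold compound series from 100 μM.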

[8] = molecular target: T3, Proteasome subunit beta type-8 (Homo sapiens, UniProt P28062); experiment: Inhibition of human 20S immunoproteasome beta-5i subunit using Suc-LLVY-AMC as substrate measured over 1.5 to 2 hrs by plate reader assay; summary of the method: as §3
T3 sequence (P28062 whole entry): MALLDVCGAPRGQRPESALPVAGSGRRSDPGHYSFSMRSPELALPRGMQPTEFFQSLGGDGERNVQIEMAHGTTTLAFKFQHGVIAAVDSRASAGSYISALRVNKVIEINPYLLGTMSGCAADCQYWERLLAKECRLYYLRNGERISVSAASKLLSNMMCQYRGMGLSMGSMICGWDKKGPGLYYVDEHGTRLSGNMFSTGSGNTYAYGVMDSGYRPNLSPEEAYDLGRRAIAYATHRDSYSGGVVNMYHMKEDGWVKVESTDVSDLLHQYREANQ

[9] = molecular target: T4, 20S immunoproteasome beta-1i subunit (Homo sapiens, UniProt P28065); experiment: Inhibition of human 20S immunoproteasome beta-1i subunit at 100 uM using Z-LLE-AMC as substrate measured over 1.5 to 2 hrs by plate reader assay relative to control; settings: probe Z-LLE-AMC, time 1.5-2 hrs
T4 sequence (P28065 whole entry): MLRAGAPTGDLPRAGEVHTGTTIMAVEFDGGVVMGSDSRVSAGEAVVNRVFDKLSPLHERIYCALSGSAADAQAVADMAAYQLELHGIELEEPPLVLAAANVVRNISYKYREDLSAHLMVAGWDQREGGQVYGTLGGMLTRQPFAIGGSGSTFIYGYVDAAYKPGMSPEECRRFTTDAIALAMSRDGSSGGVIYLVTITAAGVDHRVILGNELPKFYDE
Summary of the method: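 Human c-20S β1c or i-20S β1i, activated with 0.02% SDS, with 50 μM Z-LLE-AMC in 20 mM HEPES, 0.5 mM EDTA, pH 7.5. AMC fluorescence (ex 360/em 460 nm) recorded over 1.5–2 h.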

[10] = Stability of human liver microsomes assessed as intrinsic clearance at 1 uM measured upto 30 mins in presence of NADPH generating system by LC/MS-MS analysis; assay type: ADME, Microsome; settings: 0.5 h; summary of the method: as §2
[11] = test system: Mycobacterium tuberculosis; experiment: Inhibition of intracellular 20S proteasome activity in Mycobacterium tuberculosis assessed as accumulation of pupylated protein at 50 uM incubated for 48 hrs; assay type: cell-based
Summary of the method: (§4)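 Mtb CDC1551 dop::MycoMarT7 expressing Pup-GGE (no depupylation) treated 48 h with compound at 1, 3 or 10 μM, or carfilzomib at 50 μM. Pupylated proteins detected by anti-Pup immunoblot, with anti-PrcB as loading control.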

[12] = Kinetic solubility of compound in PBS at pH 6.8 incubated for 24 hrs by UPLC/MS analysis; assay type: physicochemical; settings: read-out: Kinetic_solubility
[13] = molecular target: T5, Proteasome subunit beta type-10 (Homo sapiens, UniProt P40306); experiment: Inhibition of human 20S immunoproteasome beta-2i subunit using Z-VLR-AMC as substrate measured over 1.5 to 2 hrs by plate reader assay; summary of the method: as §1
T5 sequence (P40306 whole entry): T1 sequence (P40306 whole entry)

[14] = test system: Mycobacterium tuberculosis; experiment: Inhibition of intracellular 20S proteasome activity in Mycobacterium tuberculosis assessed as accumulation of pupylated protein incubated for 48 hrs; assay type: cell-based; settings: dose 1-10 µM; summary of the method: as §4
[15] = test system: Mycobacterium tuberculosis; experiment: Inhibition of Mycobacterium tuberculosis 20S proteasome expressed in Escherichia coli BL21(DE3) assessed as half life using Suc-LLVY-AMC as substrate by plate reader assay
[16] = Inhibition of Mycobacterium tuberculosis 20S proteasome expressed in Escherichia coli BL21(DE3) using Suc-LLVY-AMC as substrate by plate reader assay
[17] = test system: Mycobacterium tuberculosis; experiment: Inhibition of Mycobacterium tuberculosis 20S proteasome expressed in Escherichia coli BL21(DE3) at 10 to 30 nM using Suc-LLVY-AMC as substrate by plate reader assay; settings: dose 10-30 nM, TDE = time-dependent effect
[18] = test system: Mycobacterium tuberculosis; experiment: Bactericidal activity against Mycobacterium tuberculosis under nitrosative stress condition; assay type: functional, organism-based
Summary of the method: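 Non-replicating Mtb Erdman held in Sauton's medium with 0.5 mM NaNO₂ at pH 5.5 to generate NO; killing measured as reported previously.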

| SMILES | inhibition at 100 µM [1] [%] | IC50 [7] [µM] | IC50 [8] [µM] | inhibition at 100 µM [9] [%] | also measured |
| --- | --- | --- | --- | --- | --- |
| O=C1CCCCCCCCOC[C@@H](C(=O)NCc2ccccc2F)NC(=O)[C@H](CC(=O)N2CCC[C@@H]2c2ccccc2)N1 | < 50 | > 100 | > 100 | < 50 | inhibition [2]: Dose-dependent effect; permeability [3]: 26 ×10⁻⁶ cm/s; Activity [4]: 91%; CLH [5]: > 768 µL/min/mg; remaining at 2 h [6]: 86%; CLH [10]: > 768 µL/min/mg |
| O=C1N[C@@H](CC(=O)N2CCCC2)C(=O)N[C@H](C(=O)NCc2cccc3ccccc23)CCCCCCCCCC1Cc1ccccc1 (stereo partly drawn) | < 50 | – | > 100 | < 50 | – |
| CC(=O)N[C@H]1Cc2cccc(c2)Oc2ccc(cc2)C[C@@H](C(=O)NCc2ccccc2F)NC(=O)[C@H](CC(=O)N2CCC[C@@H]2c2ccccc2)NC1=O | < 50 | > 100 | > 100 | < 50 | – |
| CC(C)C[C@H](NC(=O)[C@H](CCc1ccccc1)NC(=O)CN1CCOCC1)C(=O)N[C@@H](Cc1ccccc1)C(=O)N[C@@H](CC(C)C)C(=O)[C@@]1(C)CO1 | – | – | – | – | inhibition [11]: Active |
| O=C1CCc2cccc(c2)OCCCC[C@@H](C(=O)NCc2ccccc2F)NC(=O)[C@H](CC(=O)N2CCC[C@@H]2c2ccccc2)N1 | < 50 | > 100 | > 100 | < 50 | inhibition [2]: Dose-dependent effect; permeability [3]: 20.6 ×10⁻⁶ cm/s; Activity [4]: 102%; CLH [5]: > 768 µL/min/mg; solubility kinetic at 24 h [12]: 33 µg/mL (≈ 52.5 µM); remaining at 2 h [6]: 97%; CLH [10]: > 768 µL/min/mg |
| CCN(CC)C(=O)C[C@H](NC(=O)CCc1ccccc1)C(=O)N[C@@H](Cc1ccc(F)cc1)C(=O)NCc1cccc2ccccc12 | – | 70 | 54.7 | – | – |
| O=C1CCc2cccc(c2)Oc2ccc(cc2)C[C@@H](C(=O)NCc2ccccc2F)NC(=O)[C@H](CC(=O)N2CCCC2)N1 | < 50 | > 100 | 21.1 | < 50 | – |
| O=C1CCCCCCCCOC[C@@H](C(=O)NCc2cccc3ccccc23)NC(=O)[C@H](CC(=O)N2CCCC2)N1 | < 50 | > 100 | > 100 | < 50 | – |
| O=C1CCc2cccc(c2)OCCCC[C@@H](C(=O)NCc2ccccc2F)NC(=O)[C@H](CC(=O)N2CCC[C@@H]2C2CC2)N1 | < 50 | 0.073 | 0.069 | < 50 | IC50 [13]: 44.5 µM |
| O=C1CCc2cccc(c2)Oc2ccc(cc2)C[C@@H](C(=O)NCc2ccccc2F)NC(=O)[C@H](CC(=O)N2CCC[C@@H]2c2ccccc2)N1 | < 50 | > 100 | > 100 | < 50 | inhibition [2]: Dose-dependent effect; permeability [3]: 22.7 ×10⁻⁶ cm/s; Activity [4]: 98%; inhibition [14]: Dose-dependent effect; CLH [5]: > 768 µL/min/mg; T1/2 [15]: 16.5 min; solubility kinetic at 24 h [12]: 1.4 µg/mL (≈ 2.11 µM); Ki [16]: 0.0121 µM; inhibition [17]: Tde; remaining at 2 h [6]: 94%; Activity [18]: Dose-dependent effect; CLH [10]: > 768 µL/min/mg |
| O=C1CCCCCCCCC[C@@H](C(=O)NCc2cccc3ccccc23)NC(=O)[C@H](CC(=O)N2CCCC2)N1 | < 50 | > 100 | > 100 | < 50 | – |
| O=C1CCc2cccc(c2)OCCCC[C@@H](C(=O)NCc2ccccc2F)NC(=O)[C@H](CCN2CCC[C@@H]2c2ccccc2)N1 | – | 86.2 | 47.3 | – | – |
| O=C1CCc2cccc(c2)OCCCC[C@@H](C(=O)NCc2ccccc2F)NC(=O)[C@H](CC(=O)N2CCC[C@H]2C2CC2)N1 | < 50 | 1.5 | 0.87 | < 50 | – |
| O=C1CCCCCCCCCC[C@@H](C(=O)NCc2cccc3ccccc23)NC(=O)[C@H](CC(=O)N2CCCC2)N1 | < 50 | > 100 | > 100 | < 50 | – |
| O=C(N[C@H]1Cc2cccc(c2)Oc2ccc(cc2)C[C@@H](C(=O)NCc2ccccc2F)NC(=O)[C@H](CC(=O)N2CCC[C@@H]2c2ccccc2)NC1=O)c1ccccc1 | < 50 | > 100 | > 100 | < 50 | – |
